Experimental data from different studies.
Protocols differ between the studies behind these lines.
MAP3K6: Mitogen-activated protein kinase kinase kinase 6 (MAP3K6, Homo sapiens, UniProt O95382)
SIRT3: NAD-dependent protein deacetylase sirtuin-3, mitochondrial (SIRT3, Homo sapiens, UniProt Q9NTG7)
MARK1: Serine/threonine-protein kinase MARK1 (MARK1, Homo sapiens, UniProt Q9P0L2)
TAF1 BD2: Transcription initiation factor TFIID subunit 1, BD2 (TAF1, Homo sapiens, UniProt P21675)
PTGS1: Prostaglandin G/H synthase 1 (PTGS1, Ovis aries, UniProt P05979)

Structure (SMILES)	target	assay	setting	measurement	result
Nc1ncnc2occ(-c3ccc(NC(=O)Nc4cc(C(F)(F)F)ccc4F)cc3)c12	MAP3K6	cell-free assay, inhibitor	20 µM	remaining signal	20%
CCCCCC1CC(=O)c2cc(C)cc(C)c2O1 (stereo not drawn)	SIRT3	enzyme activity, inhibitor, fluorescence	200 µM	inhibition	2.4%
Cc1nn(CC(F)(F)F)cc1Nc1ncc(C2CC2)c(NCCCNC(=O)C2CCC2)n1	MARK1	enzyme activity, inhibitor, radiometric	1 µM	remaining activity	79%
Oc1ccc(-c2nc(-c3ccncc3)c(-c3ccc(F)cc3)[nH]2)cc1	TAF1 BD2	thermal stability, DSF	10 µM	ΔTm	-0.06 °C
C#CCNC(=O)c1ccccc1SC(C)=O	PTGS1	enzyme activity, inhibitor		kinact	0.000417 s⁻¹
Oc1cccc(Nc2nc(-c3ccc(F)cc3F)cs2)c1	D(1A) dopamine receptor (DRD1, Homo sapiens, UniProt P21728)	cell-free assay	10 µM	inhibition	21.2%
C[S+]([O-])c1ccc(-c2nc(-c3ccncc3)c(-c3ccc(F)cc3)[nH]2)cc1 (stereo not drawn)	Transcription initiation factor TFIID subunit 1, BD1 (TAF1, Homo sapiens, UniProt P21675)	thermal stability, DSF	10 µM	ΔTm	-0.19 °C
NS(=O)(=O)c1ccc(Nc2nc(-c3ccc(F)cc3)c3ccccc3n2)cc1	Transcription initiation factor TFIID subunit 1-like, BD2 (TAF1L, Homo sapiens, UniProt Q8IZX4)	binding, competition with immobilised ligand	1 µM	remaining binding	77%
CCCCCC1CC(=O)c2cccc(Br)c2O1 (stereo not drawn)	SIRT3	enzyme activity, inhibitor, fluorescence	200 µM	inhibition	6.7%
CCCCCCNC(=O)c1ccccc1SC(C)=O	PTGS1	enzyme activity, inhibitor		kinact	0.00035 s⁻¹
Cc1ccc(C(=O)NCc2ccsc2)cc1C#Cc1cn(C(C)C)c2ncnc(N)c12	Transcription initiation factor TFIID subunit 1-like (TAF1L, Homo sapiens, UniProt Q8IZX4)	enzyme activity, inhibitor	1 µM	activity vs control	91%
CCCOc1ccc(OC)c(F)c1C(=O)c1ccc(C(=O)N[C@@H]2CNC[C@H]2NC(=O)c2ccc3[nH]ncc3c2)cc1	Serine/threonine-protein kinase MRCK alpha (CDC42BPA, Homo sapiens, UniProt Q5VT25)	enzyme activity, inhibitor	10 µM	remaining activity	-3%
Cc1cnc(Nc2ccc(OCCN3CCCC3)cc2)nc1Nc1cccc(S(=O)(=O)NC(C)(C)C)c1	TAF1 BD2	thermal stability, DSF	10 µM	ΔTm	0.28 °C
Cc1ccc(C(=O)Nc2ccc(CN3CCN(C)CC3)c(C(F)(F)F)c2)cc1C#Cc1cnc2cccnn12	MAP3K6	enzyme activity, inhibitor	23.5 nM	remaining activity	79%
Cc1nn(CC(F)(F)F)cc1Nc1ncc(C2CC2)c(NCCc2c[nH]cn2)n1	Mitogen-activated protein kinase kinase kinase 9 (MAP3K9, Homo sapiens, UniProt P80192)	enzyme activity, inhibitor, radiometric	1 µM	remaining activity	72%
CCCCC#CCNC(=O)c1ccccc1SC(C)=O	PTGS1	enzyme activity, inhibitor		kinact	0.000367 s⁻¹
Cc1nn(CC(F)(F)F)cc1Nc1nccc(NCCCNC(=O)C2CCC2)n1	MARK1	enzyme activity, inhibitor, radiometric	1 µM	remaining activity	108%
Cc1cc2c(cc1N1C(=O)c3cccc4c(Cl)ccc(c34)C1=O)n(C)c(=O)n2C	Transcription initiation factor TFIID subunit 1-like, BD1 (TAF1L, Homo sapiens, UniProt Q8IZX4)	thermal stability, DSF	10 µM	ΔTm	-0.2 °C
